Assay results published in ChEMBL document CHEMBL3580589, “Discovery of Quinazoline-Based Fluorescent Probes to α1-Adrenergic Receptors” (ACS Med Chem Lett, 2015).
Values belong to the compound of their own block, whether it stands above or below them. Active and inactive are the calls of the source. The calls are words filed in the database; no cut-off is given here.

What was measured:
[1] = molecular target: T1, Alpha-1D adrenergic receptor (Homo sapiens) (UniProt P25100); test: Binding affinity to alpha-1D adrenergic receptor (unknown origin) transfected in HEK293A cells at 15 nM measured 5 mins post wash out by DiD dye-based confocal microscopic analysis in presence of alpha1 adrenergic receptor antagonist tamsulosin; format: cell-based; settings: HEK293-A
T1 sequence (whole entry): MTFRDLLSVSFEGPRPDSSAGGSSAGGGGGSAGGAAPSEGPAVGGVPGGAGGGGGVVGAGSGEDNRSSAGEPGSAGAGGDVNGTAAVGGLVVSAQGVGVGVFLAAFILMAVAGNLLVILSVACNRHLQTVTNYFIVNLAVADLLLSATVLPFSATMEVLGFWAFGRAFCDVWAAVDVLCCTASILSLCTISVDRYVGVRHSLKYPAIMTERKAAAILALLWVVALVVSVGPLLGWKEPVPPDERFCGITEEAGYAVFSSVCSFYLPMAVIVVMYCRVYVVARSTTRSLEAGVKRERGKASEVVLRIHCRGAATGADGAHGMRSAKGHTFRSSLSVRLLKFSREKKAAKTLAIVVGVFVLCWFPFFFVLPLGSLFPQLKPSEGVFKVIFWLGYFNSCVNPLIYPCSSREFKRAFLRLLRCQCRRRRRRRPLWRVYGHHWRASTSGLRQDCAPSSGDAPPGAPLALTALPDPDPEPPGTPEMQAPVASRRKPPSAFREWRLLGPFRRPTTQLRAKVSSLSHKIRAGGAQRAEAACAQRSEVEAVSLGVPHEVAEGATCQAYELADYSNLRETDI
In short: (§1)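 α1A-AR- or α1D-AR-transfected HEK293A cells were incubated with the probe at 15 nM, DiD and tamsulosin at 300 nM as competitor for 5 min at 37 °C. Cells were washed immediately and imaged by confocal microscopy at identical exposure.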

[2] = molecular target: T2, Alpha-1A adrenergic receptor (Homo sapiens) (UniProt P35348); test: Binding affinity to alpha-1A adrenergic receptor (unknown origin) transfected in HEK293A cells at 15 nM measured 5 mins post wash out by DiD dye-based confocal microscopic analysis; format: cell-based; settings: HEK293-A
T2 sequence (whole entry): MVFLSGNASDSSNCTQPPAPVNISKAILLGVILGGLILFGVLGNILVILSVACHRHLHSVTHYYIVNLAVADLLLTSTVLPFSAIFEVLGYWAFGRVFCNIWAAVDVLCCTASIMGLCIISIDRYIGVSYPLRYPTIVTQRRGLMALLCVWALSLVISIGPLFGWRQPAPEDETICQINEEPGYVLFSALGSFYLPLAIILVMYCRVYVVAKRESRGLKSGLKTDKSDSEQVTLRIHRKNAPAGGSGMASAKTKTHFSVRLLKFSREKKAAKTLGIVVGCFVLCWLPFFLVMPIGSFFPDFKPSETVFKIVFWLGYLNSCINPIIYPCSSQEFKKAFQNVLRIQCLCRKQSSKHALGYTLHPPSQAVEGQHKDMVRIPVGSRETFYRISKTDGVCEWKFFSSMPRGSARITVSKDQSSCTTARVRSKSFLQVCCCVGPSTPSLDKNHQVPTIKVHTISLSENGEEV
In short: (§2)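 HEK293A cells stably transfected with α1A-AR or α1D-AR, or untransfected HEK293A cells, were incubated with the probe at 15 nM plus the membrane dye DiD for 5 min at 37 °C. Cells were washed immediately and imaged by confocal fluorescence microscopy at identical exposure times.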

[3] = Drug uptake in plasma membrane of HEK293A cells transfected with alpha-1D adrenergic receptor at 50 nM measured 5 mins post wash out by DiD dye-based confocal microscopic analysis; format: ADME, cell membranes; settings: human, hek293-a, 0.05 µM
In short: (§3)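 α1A-AR- or α1D-AR-transfected HEK293A cells, or untransfected HEK293A cells as the receptor-free control, were incubated with the probe plus DiD (red, colocalization) for 5 min at 37 °C. Probe signal was compared with the DiD-stained surface for subcellular localization by fluorescence microscopy.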

[4] = Cytotoxicity against HEK293A cells transfected with alpha-1D adrenergic receptor assessed as cell viability by sulforhodamine B assay; format: cell-based; settings: Homo sapiens, HEK293-A
In short: (§4)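 Standard sulforhodamine B colorimetric assay in HEK293A cells stably transfected with α1A-AR or α1D-AR.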

[5] = molecular target: T3, Alpha-1A adrenergic receptor (Homo sapiens, UniProt P35348); test: Displacement of [3H]-Prazosin from human alpha-1A adrenergic receptor transfected in CHO cell membranes after 2 hrs by microplate scintillation counting analysis
T3 sequence (P35348 whole entry): T2 sequence (whole entry)
In short: (§5)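 Radioligand competition binding used [3H]prazosin on membranes from CHO cells transfected with human cloned α1A-, α1B- or α1D-adrenoceptors.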

[6] = Drug uptake in cytoplasm of HEK293A cells transfected with alpha-1D adrenergic receptor at 50 nM measured 5 mins post wash out by DiD dye-based confocal microscopic analysis; format: ADME, cell-based; settings: human, hek293-a, 0.05 µM; in short: as §3
[7] = Cytotoxicity against HEK293A cells transfected with alpha-1A adrenergic receptor assessed as cell viability by sulforhodamine B assay; format: cell-based; settings: Homo sapiens, HEK293-A; in short: as §4
[8] = molecular target: T4, Alpha-1B adrenergic receptor (Homo sapiens, UniProt P35368); test: Displacement of [3H]-Prazosin from human alpha-1B adrenergic receptor transfected in CHO cell membranes after 2 hrs by microplate scintillation counting analysis; in short: as §5
T4 sequence (P35368 whole entry): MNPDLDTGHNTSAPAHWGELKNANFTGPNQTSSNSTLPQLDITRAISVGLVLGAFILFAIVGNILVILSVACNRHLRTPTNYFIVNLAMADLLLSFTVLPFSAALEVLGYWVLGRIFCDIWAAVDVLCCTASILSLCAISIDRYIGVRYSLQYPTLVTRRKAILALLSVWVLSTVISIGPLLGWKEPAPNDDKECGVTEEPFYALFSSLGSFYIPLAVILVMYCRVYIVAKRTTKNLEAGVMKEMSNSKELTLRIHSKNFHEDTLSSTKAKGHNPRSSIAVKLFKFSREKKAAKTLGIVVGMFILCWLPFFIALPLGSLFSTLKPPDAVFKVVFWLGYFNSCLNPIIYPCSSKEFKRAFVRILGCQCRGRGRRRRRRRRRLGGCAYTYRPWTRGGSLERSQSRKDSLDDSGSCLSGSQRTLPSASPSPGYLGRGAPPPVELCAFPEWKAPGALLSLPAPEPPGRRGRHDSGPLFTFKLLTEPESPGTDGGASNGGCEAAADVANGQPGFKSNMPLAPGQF

[9] = Drug uptake in HEK293A cells at 15 nM measured 5 mins post wash out by DiD dye-based confocal microscopic analysis; format: ADME, cell-based; settings: human, hek293-a, 0.015 µM; in short: as §2
[10] = molecular target: T2, Alpha-1A adrenergic receptor (Homo sapiens); test: Binding affinity to alpha-1A adrenergic receptor (unknown origin) transfected in HEK293A cells at 15 nM measured 5 mins post wash out by DiD dye-based confocal microscopic analysis in presence of alpha1 adrenergic receptor antagonist tamsulosin; format: cell-based; settings: HEK293-A; in short: as §1
[11] = molecular target: T5, Alpha-1D adrenergic receptor (Homo sapiens, UniProt P25100); test: Displacement of [3H]-Prazosin from human alpha-1D adrenergic receptor transfected in CHO cell membranes after 2 hrs by microplate scintillation counting analysis; in short: as §5
T5 sequence (P25100 whole entry): T1 sequence (whole entry)

[12] = molecular target: T1, Alpha-1D adrenergic receptor (Homo sapiens); test: Binding affinity to alpha-1D adrenergic receptor (unknown origin) transfected in HEK293A cells at 15 nM measured 5 mins post wash out by DiD dye-based confocal microscopic analysis; format: cell-based; settings: HEK293-A; in short: as §2
[13] = Drug uptake in plasma membrane of HEK293A cells transfected with alpha-1A adrenergic receptor at 50 nM measured 5 mins post wash out by DiD dye-based confocal microscopic analysis; format: ADME; settings: human, hek293-a, 0.05 µM; in short: as §3
[14] = molecular target: T2, Alpha-1A adrenergic receptor (Homo sapiens); test: Binding affinity to alpha-1A adrenergic receptor (unknown origin) transfected in HEK293A cells at 50 nM after 5 mins by DiD dye-based confocal microscopic analysis; format: cell-based; settings: HEK293-A; in short: as §3
[15] = Drug uptake in HEK293A cells at 50 nM after 5 mins by DiD dye-based confocal microscopic analysis; format: ADME, cell-based; settings: human, hek293-a, 0.05 µM; in short: as §3
[16] = molecular target: T1, Alpha-1D adrenergic receptor (Homo sapiens); test: Binding affinity to alpha-1D adrenergic receptor (unknown origin) transfected in HEK293A cells at 50 nM after 5 mins by DiD dye-based confocal microscopic analysis in presence of alpha1 adrenergic receptor antagonist tamsulosin; format: cell-based; settings: HEK293-A
In short: (§6)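 Transfected HEK293A cells expressing α1A-AR or α1D-AR were incubated with the probe, DiD and tamsulosin as competing α1-AR antagonist for 5 min at 37 °C. Fluorescence labelling was imaged by confocal microscopy.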

[17] = molecular target: T6, Adrenergic receptor alpha-1 (Homo sapiens) (UniProt P35348+P25100+P35368); test: Binding affinity to alpha-1 adrenergic receptor in human PC3 cells at 1 uM measured 30 mins post wash out by fluorescence assay; format: cell-based; settings: PC-3
In short: (§7)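 PC-3 or HepG2 cells were incubated with the probe at 1 μM for 30 min at 37 °C, then washed immediately. Labelling was imaged by fluorescence microscopy, with background adjusted.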

[18] = molecular target: T6, Adrenergic receptor alpha-1 (Homo sapiens); test: Binding affinity to alpha-1 adrenergic receptor in human PC3 cells at 1 uM measured 30 mins post wash out by fluorescence assay in presence of doxazosin; format: cell-based; settings: PC-3
In short: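 PC-3 cells were co-incubated with the probe at 1 μM and doxazosin at 10 μM for 30 min at 37 °C, then washed immediately. Displacement of labelling was imaged by fluorescence microscopy.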

[19] = molecular target: T2, Alpha-1A adrenergic receptor (Homo sapiens); test: Binding affinity to alpha-1A adrenergic receptor (unknown origin) transfected in HEK293A cells at 50 nM after 5 mins by DiD dye-based confocal microscopic analysis in presence of alpha1 adrenergic receptor antagonist tamsulosin; format: cell-based; settings: HEK293-A; in short: as §6
[20] = molecular target: T1, Alpha-1D adrenergic receptor (Homo sapiens); test: Binding affinity to alpha-1D adrenergic receptor (unknown origin) transfected in HEK293A cells at 50 nM after 5 mins by DiD dye-based confocal microscopic analysis; format: cell-based; settings: HEK293-A; in short: as §3
[21] = system: HepG2; test: Drug uptake in human HepG2 cells expressing low level of alpha-1 adrenergic receptor at 1 uM measured 30 mins post wash out by fluorescence assay; format: ADME, cell-based; settings: hepg2, 0.5 h; in short: as §7

- Activity [1]: inactive
- Activity [2]: Active
- Drug uptake [3]: Active
- IC50 [5]: 3.9 nM
- Ki [5]: 2.1 nM
- Drug uptake [6]: Active
- IC50 [8]: < 5 nM
- Drug uptake [9]: Active
- Activity [10]: inactive
- IC50 [11]: < 5 nM
- Activity [12]: Active
- Drug uptake [13]: Active
Compound: COc1cc2nc(N3CCN(C(=O)c4cc5ccc(O)cc5oc4=O)CC3)nc(N)c2cc1OC
- IC50 [4]: > 100 µM
- IC50 [7]: > 100 µM

- Activity [14]: Active
- Drug uptake [15]: Active
- IC50 [5]: 8.8 nM
- Ki [5]: 4.7 nM
- IC50 [8]: 16.3 nM
- Ki [8]: 7.3 nM
- Activity [16]: inactive
- Activity [17]: Active
- Activity [18]: inactive
- IC50 [11]: 34 nM
- Ki [11]: 20.7 nM
- Activity [19]: inactive
- Activity [20]: Active
- Drug uptake [21]: Active
Compound: COc1cc2nc(N3CCN(C(=S)Nc4ccc(-c5c6ccc(=O)cc-6oc6cc(O)ccc56)c(C(=O)O)c4)CC3)nc(N)c2cc1OC
- IC50 [4]: > 100 µM
- IC50 [7]: > 100 µM

Compound: COc1cc2nc(N3CCN(C(=O)C4COc5ccccc5O4)CC3)nc(N)c2cc1OC (configuration not stated) [DOXAZOSIN]
- IC50 [4]: 22 µM
- IC50 [7]: 19 µM
